Results on 1 compound are retold here after ChEMBL document CHEMBL4825680, “Structure-based discovery of potent and selective small-molecule inhibitors targeting signal transducer and activator of transcription 3 (STAT3)” (Eur J Med Chem, 2021).

The IC50 is the concentration needed to halve the response being measured. For orientation: Cmax means the highest concentration seen after dosing.

Each structure is given as a SMILES string. The source made the active and inactive calls. The rule behind the calls is not given here.

Series [1] deals with MDA-MB-468. As to the kind of experiment: Inhibition of cell migration in human MDA-MB-468 cells incubated for 12 to 96 hrs by wound healing assay. It counts as functional, cell-based. The settings on record: dose 0.3-3 µM, time 12-96 hrs. Put shortly: (§1)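 Cells grown to 100% confluence, then scratched with a pipette tip. Treated with 0–3 μM until vehicle-treated cells had migrated into the scratch. Images taken by microscope after about 12–96 h. Triplicate experiments.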

Series [2] in a line: Toxicity in NOD/SCID mouse xenografted with patient-derived breast cancer cells assessed as morphological change in kidney at 5 to 15 mg/kg, […] once daily for 20 days by HE staining based assay. It counts as organism-based. The settings on record: in vivo, iv, dose 5-15 mg/kg, time 20 day. Put shortly:
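Female NOD-SCID mice implanted subcutaneously in the flank with about 2 mm³ TNBC PDX fragments. At about 100 mm³ tumour volume, randomised n=6/group: vehicle (PBS with 15% Cremophor EL), 5 or 15 mg/kg intraperitoneally daily. Killed at day 20; heart, liver, spleen, lung and kidney collected for morphological examination.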

Series [3] has as its system HCC70. As to the kind of experiment: Antiproliferative activity against human HCC70 cells assessed as reduction in cell viability after 72 hrs by CCK8 assay. It counts as functional, cell-based. Particulars: HCC70, 72 h. Put shortly: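 Cells seeded at 1000–8000 per well were grown overnight, then exposed to 0.1–100 μM compound or 0.1% DMSO vehicle for 72 h. CCK-8 was added for 0.5–4 h at 37 °C and absorbance read at 480 nm. Viability = (OD compound − blank)/(OD vehicle − blank) × 100, with medium as blank. IC50 fitted from three independent experiments.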

Series [4] has as its system MDA-MB-231. In words: Induction of apoptosis in human MDA-MB-231 cells assessed as late apoptotic cells at 1 uM after 48 hrs by Annexin-V-FITC/propidium iodide staining based flow cytometric analysis (Rvb =3.05%). It counts as functional. (In general: Flow cytometry measures light scatter and fluorescence of single cells or particles in a stream.)
Series [5] in a line: Induction of apoptosis in human MDA231-LM2-4175 cells assessed as late apoptotic cells at 1 uM after 48 hrs by Annexin-V-FITC/propidium iodide staining based flow cytometric analysis (reference value: 2.60%). It counts as functional.
In series [6] the test system is MDA-MB-231. In words: Inhibition of cell migration in human MDA-MB-231 cells incubated for 12 to 96 hrs by wound healing assay. The settings on record: dose 0.3-3 µM, time 12-96 hrs. It counts as functional, cell-based. Put shortly: as §1
The target in series [7] is T1, Signal transducer and activator of transcription 3 (Homo sapiens, UniProt P40763). As to the kind of experiment: Inhibition of STAT3 in human MDA231-LM2-4175 cells assessed as downregulation of c-Myc expression at 0.3 to 3 uM after 24 hrs by western blot analysis. Particulars: dose 0.3-3 µM. It counts as cell-based. Put shortly: (§2)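 TNBC cells given vehicle (0.1% DMSO) or graded compound levels for 24 h, lysed in RIPA with PMSF and phosphatase inhibitors. BCA-quantified lysate (20–50 µg) run on SDS-PAGE, transferred to PVDF, blocked in 5% BSA. Probed overnight at 4 °C for Bcl-xL, Mcl-1 and c-Myc, with β-actin. HRP secondary, ECL detection. Three independent experiments.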
(In western blotting, separated proteins are transferred to a membrane and probed.)

Series [8] can be described thus: Toxicity in mouse xenografted with human MDA-MB-231-4175 cells assessed as morphological change in kidney at 5 to 15 mg/kg, […] once daily for 20 days by HE staining based assay. It counts as organism-based. The settings on record: in vivo, iv, 480 h, dose 5-15 mg/kg, time 20 day. Put shortly: (§3)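 Female NOD-SCID mice aged 4–5 weeks, given 2×10^6–3×10^6 MDA-MB-231-4175 cells subcutaneously in the flank. At about 100 mm³ tumour volume, randomised n=6/group: vehicle (PBS with 15% Cremophor EL), 5 or 15 mg/kg intraperitoneally daily. Killed at day 20; heart, liver, spleen, lung and kidney collected for morphological examination.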

Series [9] in a line: Toxicity in mouse xenografted with human MDA-MB-231-4175 cells assessed as morphological change in liver at 5 to 15 mg/kg, […] once daily for 20 days by HE staining based assay. It counts as organism-based. The settings on record: in vivo, iv, dose 5-15 mg/kg, time 20 day. Put shortly:
as §3

Series [10] deals with MDA231-LM2-4175. As to the kind of experiment: Effect on total STAT3 level in human MDA231-LM2-4175 cells at 0.3 to 3 uM measured after 3 hrs by Western blot analysis. It counts as functional, cell-based. The settings on record: dose 0.3-3 µM. Put shortly: (§4)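 Breast cancer cells were treated with vehicle (0.1% DMSO) or compound, then lysed in RIPA with PMSF and phosphatase inhibitors. 20–50 μg protein was run on 8 or 12% SDS-PAGE, blotted to PVDF, blocked in 5% BSA, probed with primary antibodies overnight at 4 °C, then HRP secondaries, with ECL detection.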

A short description of series [11]: Antitumor activity against patient-derived breast cancer cells xenografted in NOD/SCID mouse assessed as tumor growth inhibition at 15 mg/kg, ip administered once daily for 20 days. Particulars: Homo sapiens, Breast cancer cell line, 480 h, read-out: TGI. For orientation: A xenograft is tissue or cells of one species grown in another, often human tumour cells in immunodeficient mice.

Series [12] addresses T1, Signal transducer and activator of transcription 3. In words: Inhibition of STAT3 phosphorylation at Ser727 residue in human MDA-MB-231-4175 cells at 3 uM after 3 hrs by Western blotting analysis. Particulars: MDA231-LM2-4175. It counts as cell-based.
A short description of series [13]: Antitumor activity against human MDA231-LM2-4175 cells xenografted in mouse assessed as tumor growth inhibition at 5 mg/kg, iv administered once daily for 20 days. It counts as functional. Particulars: MDA231-LM2-4175, iv, 480 h, time 20 day, read-out: TGI.
Series [14] is described as follows: Cmax in Sprague-Dawley rat at 10 mg/kg, po measured up to 24 hrs by LC-MS/MS analysis. More on the design: route oral, dose 10 mg/kg, time <=24. It counts as ADME, organism-based. The settings on record: in vivo. Put shortly: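 Male SD rats given a single oral dose of 10 mg/kg in DMSO/0.5% HPMC (5/95, v/v). Blood was drawn at 0.25, 0.5, 1, 2, 4, 8 and 24 h, and plasma was analysed by LC-MS/MS on a BEH phenyl column with a formic acid water/acetonitrile mobile phase.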

The nature of series [15]: Induction of apoptosis in human MDA231-LM2-4175 cells assessed as necrotic cells at 3 uM after 48 hrs by Annexin-V-FITC/propidium iodide staining based flow cytometric analysis (reference value: 0.531%). It counts as functional.
In series [16] the test system is HCC70. In words: Effect on total STAT1 level in human HCC70 cells at 0.3 to 3 uM after 3 hrs by Western blotting analysis. It counts as functional, cell-based. The settings on record: dose 0.3-3 µM. The gist of the method:
as §4

In series [17] the target is T1, Signal transducer and activator of transcription 3. In words: Inhibition of STAT3 in human MDA-MB-231 cells assessed as downregulation of c-Myc expression at 0.3 to 3 uM after 24 hrs by western blot analysis. It counts as cell-based. Particulars: dose 0.3-3 µM. The gist of the method:
as §2

The test system of series [18] is MDA-MB-231. In words: Induction of apoptosis in human MDA-MB-231 cells assessed as early apoptotic cells at 3 uM after 48 hrs by Annexin-V-FITC/propidium iodide staining based flow cytometric analysis (reference value: 2.98%). It counts as functional.
Series [19] concerns MDA-MB-468. In words: Inhibition of cell invasion in human MDA-MB-468 cells incubated for 12 hrs by crystal violet staining based transwell assay. It counts as functional. Particulars: dose 1-3 µM. Put shortly:
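Cells seeded at 1.5×10^4–3×10^4 per well in the upper chamber of 8.0 µm pore Transwell inserts and treated with graded compound for 12 h. Non-invading cells removed with cotton. Invaded cells fixed in 4% paraformaldehyde, stained with crystal violet, photographed and counted. Triplicate.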

The test system of the next series is Breast cancer cell line. As to the kind of experiment: Antitumor activity against patient-derived breast cancer cells xenografted in NOD/SCID mouse assessed as reduction in Mcl-1 expression at 5 to 15 mg/kg, iv administered once daily for 20 days by Western blotting analysis. It counts as functional, organism-based. The settings on record: Homo sapiens, dose 5-15 mg/kg, time 20.0 day.

The test system of series [20] is MDA231-LM2-4175. As to the kind of experiment: Inhibition of cell migration in human MDA231-LM2-4175 cells incubated for 12 to 96 hrs by wound healing assay. Particulars: dose 0.3-3 µM, time 12-96 hrs. It counts as functional, cell-based. The gist of the method:
as §1

T1 sequence (P40763 whole entry): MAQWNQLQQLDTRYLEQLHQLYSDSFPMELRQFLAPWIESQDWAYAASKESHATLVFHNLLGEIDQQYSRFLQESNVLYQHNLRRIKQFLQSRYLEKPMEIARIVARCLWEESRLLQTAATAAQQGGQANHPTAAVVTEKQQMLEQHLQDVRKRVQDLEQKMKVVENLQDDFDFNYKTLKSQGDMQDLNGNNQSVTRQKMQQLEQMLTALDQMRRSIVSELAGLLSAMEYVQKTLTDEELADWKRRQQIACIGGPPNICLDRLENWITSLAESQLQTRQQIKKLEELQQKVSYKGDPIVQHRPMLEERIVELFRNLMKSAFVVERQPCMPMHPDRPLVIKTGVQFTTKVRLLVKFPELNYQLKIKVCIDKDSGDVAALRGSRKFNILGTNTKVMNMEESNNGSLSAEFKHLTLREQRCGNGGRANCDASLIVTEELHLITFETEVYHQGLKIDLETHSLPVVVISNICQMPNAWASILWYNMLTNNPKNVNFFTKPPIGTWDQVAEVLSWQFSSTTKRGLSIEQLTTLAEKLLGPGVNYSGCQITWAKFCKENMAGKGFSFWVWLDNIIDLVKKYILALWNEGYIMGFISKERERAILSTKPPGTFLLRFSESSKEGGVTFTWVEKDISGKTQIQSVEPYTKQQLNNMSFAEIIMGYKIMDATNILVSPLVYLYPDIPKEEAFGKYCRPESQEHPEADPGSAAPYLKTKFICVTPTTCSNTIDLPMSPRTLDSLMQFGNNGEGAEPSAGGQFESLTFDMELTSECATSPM

With `O=C(Cc1c(-c2ccccc2)nc2ccccn12)Nc1ccc2c(c1)S(=O)(=O)C=C2`, the inhibition result in the series on MDA-MB-468 [1], with MDA-MB-231 [6], with MDA-MB-468 [19] and in the series on MDA231-LM2-4175 [20] was “Dose-Dependent Effect” in each case. Moreover, the Activity entry in series [2] is “Non-Toxic”; in the series with MDA-MB-231 [4] it was 7.54%; in series [5], 4%; in [8], “Non-Toxic”; in series [9], “Non-Toxic”; in series [15] it was 1.37%. Further, in the series on MDA-MB-231 [18], the Activity turned out to be 12.5%. The IC50 with HCC70 [3] was determined as 1100 nM. Also, the inhibition entry in series [7], in [12] and in series [17] was “Active” each time. Besides, the outcome with MDA231-LM2-4175 [10] and in the series on HCC70 [16] was inactive. Further, in series [11], the inhibition in vivo at 15 mg/kg stood at 68.9%. Also, the inhibition in vivo at 5 mg/kg in [13] amounted to 20.1%. In addition, the maximum concentration (Cmax) in series [14] came to 23.8 ng/mL. For the same compound, in the series on Breast cancer cell line, the outcome was Active.
